Assay results published in ChEMBL document CHEMBL4513216, “Probing the Open Global Health Chemical Diversity Library for Multistage-Active Starting Points for Next-Generation Antimalarials” (ACS Infect Dis, 2020).

Experiment: Toxicity liver stage against HepG2, at 10uM
Format: cell-based
Parameters: test concentration 10 uM, cell line HepG2-A16-CD81EGFP
Settings: human, HepG2-A16-CD81EGFP cells; read-out: INHIBITION
In short: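 Uninfected HepG2-A16-CD81EGFP cells, 3 × 10^3 per well, 1536-well, plated on prespotted compound at 10 μM final, parasite-free screening media added to match infected plates; puromycin 10 μM positive, DMSO 0.5% negative; run in parallel with 48 h PbLuc assay at 37 °C, 5% CO2; viability by CellTiter-Glo luminescence, normalized to controls.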

Row | Structure (SMILES) | cytotoxicity at 10 µM
1 | c1ccc2c(Cc3nnc([C@H]4CCN(C5CCC5)C4)o3)c[nH]c2c1 | -0.0653%
2 | COc1cccc(CN2CCN3C(=O)NC[C@H]3C2)n1 | -1.45%
3 | CCCc1nnc(SCc2cc(=O)n3c4c(sc3n2)CCCC4)[nH]1 | -1.05%
4 | Cn1ccc2cc(C(=O)N3CC[C@@]4(O)CCCC[C@H]4C3)ccc21 | -46.8%
5 | CC(C)CNc1c(NCc2ccco2)c(=O)c1=O | -10.6%
6 | Cc1nc2sc(C(=O)N3CCNC(=O)C3)c(C)c2c(=O)[nH]1 | 4.13%
7 | CC(=O)Nc1ccc(SCC(=O)NCC2CCCO2)nn1 (stereo not given) | -16.7%
8 | O=C(Nc1cccs1)N1CC(c2nc(C3CC3)no2)C1 | -0.921%
9 | CC(=O)N1CCC2(CCCN(C(=O)CCN3CCCCC3)C2)C1 (stereo not given) | 0.906%
10 | Cc1cccc(N2CC3(CCN(S(=O)(=O)c4cccs4)C3)CC2=O)c1 (stereo not given) | -1.21%
11 | Cc1noc(C2CCC3(CCN(C(=O)c4cnccn4)CC3)O2)n1 (stereo not given) | 7.19%
12 | COCC(=O)N1CCC2(COCc3c(C)nc(N(C)C)nc32)C1 (stereo not given) | 9.09%
13 | O=C(NCC1CCCO1)c1nc2c(s1)CCCN2c1ncccn1 (stereo not given) | -5.17%
14 | Cc1cccc(CN2C[C@@H]3CN(C(=O)c4conc4C)C[C@@H]3C2=O)c1 | 2.66%
15 | CCc1c(C(=O)O)nnn1-c1cc(C)cc(C)c1 | -6.69%
16 | O=C(NCCN1CCOCC1)c1cc(-c2ccc3c(c2)CCO3)n[nH]1 | -2.95%
17 | O=C(c1cnn2c1OCCC2)N1CCN(C/C=C/c2ccccc2)CC1 | 9.28%
18 | O=C(CC1CCCC1)NCCn1ccc(-c2ccccn2)n1 | 5.5%
19 | CCN1C(=O)CCCC12CCCN(C(=O)c1conc1C)C2 (stereo not given) | 4.57%
20 | O=C(c1cccs1)N1C[C@H]2CC[C@@]3(N=C(c4ccccc4)NC3=O)[C@H]2C1 | -9.84%
21 | Cc1ccccc1CN1CCN(c2ncnc3c2NC(=O)CN3)CC1 | 6.78%
22 | Cc1cccc(NC(=O)CN2C(=O)CC(C)(C)c3ccccc32)n1 | 2.2%

Row | Structure (SMILES) | cytotoxicity at 10 µM
23 | CCC(=O)N1CCCCC1c1nc(CN(C)C(C)=O)cc(N(C)C)n1 (stereo not given) | -3.17%
24 | CCc1nnc(Nc2cc(C)nc(C3CN(C(C)=O)CCO3)c2)s1 (stereo not given) | 4.74%
25 | Cc1nc(N)cc(C2CCN2CCC(N)=O)n1 (stereo not given) | -1.21%
26 | Cc1ccnn1CCC(=O)N1CCCC[C@]2(C)NC(=O)CCC[C@H]12 | -0.822%
27 | COCC(=O)N1C[C@@H](c2cccc(OC)c2)[C@@]2(CCCCC(=O)N2)C1 | 1.62%
28 | Nc1ccc(CC2CCCN(Cc3c[nH]cn3)C2)nn1 (stereo not given) | -0.701%
29 | C[C@]1(O)CCN(Cc2ncccc2F)C[C@@H]1Oc1cccc(F)c1 | -1.37%
30 | Cc1cccnc1Nc1nccc(C2CN(CC(N)=O)C2)n1 | -34.3%
31 | CC(=O)N1CCCC(c2ccc(N3CCOCC3)cn2)C1 (stereo not given) | -18.9%
32 | COCCC(=O)N1CCC(c2cncc(Oc3cccnc3)n2)CC1 | -9.55%
33 | CC(C)(C)C(=O)N1CCC(n2nc(-c3ccco3)ccc2=O)CC1 | -15.4%
34 | CCC(=O)N1CCCC1c1csc(Nc2cnccn2)n1 (stereo not given) | -2.8%
35 | CC(C)(C)OC(=O)N1CCN(c2nnc(Br)s2)CC1 | 10.8%
36 | O=C(O)c1cnc(OCC2CC2)c(Br)c1 | 9.38%
37 | O=C(C1CCCS1)N1CCOc2cccc(F)c21 (stereo not given) | -6.54%
38 | O=C(COC1CCCCC1)Nc1ccn(CCc2ccncc2)n1 | -3.87%
39 | CC(C)(NC(=O)c1scnc1Cl)c1ccccc1 | -10.9%
40 | O=C1COc2cc(C(=O)N3CCCC(n4ccnc4)C3)ccc2N1 (stereo not given) | 1.75%
41 | COc1ccc(C)cc1CN(CC(N)=O)C(C)C | -0.846%
42 | COC1CCN(CCNC(=O)NC(C)c2ccc(F)c(F)c2)CC1 (stereo not given) | 9.88%
43 | CC(=O)N1CCN(CCNc2snc(Cl)c2C#N)CC1 | 5.69%
44 | CC1COc2ccccc2N1C(=O)c1ccnc(-n2cncn2)c1 (stereo not given) | 12.5%

Row | Structure (SMILES) | cytotoxicity at 10 µM
45 | CN(Cc1cnn(C)c1)S(=O)(=O)N1CCCCCC1 | -1.43%
46 | COc1cc(CN(C)C(=O)NCc2cccnc2OC)ccc1SC | -8.82%
47 | Cc1ccc(CNC(C)c2nnc3n2CCCC3)o1 (stereo not given) | -7.17%
48 | CC(C)(O)CNC(=O)NCc1nccn1CCc1ccccc1 | 3.04%
49 | CN(C(=O)NCc1nccn1CCc1ccccc1)C1CCC1 | 1.96%
50 | CC(C)C(C)NC(=O)Nc1ccc(CS(=O)(=O)C(C)C)cc1 (stereo not given) | -1.28%
51 | O=C(C1CCCC1)N1CCCC1c1nnc2n1CCCCC2 (stereo not given) | -2.58%
52 | CC(C)C(NC(=O)c1ccccc1F)C(=O)N1CCC2(CC1)OCCO2 (stereo not given) | 7.04%
53 | O=C(Nc1cccn(Cc2ccccc2)c1=O)c1ccncc1F | 14.8%
54 | Cc1cc(CNc2ccc3nc(C)sc3c2)no1 | -5.2%
55 | Cc1cc(CNC2(c3ccccc3F)CC2)no1 | 5.71%
56 | Cc1cnn(CCCNC(=O)NCCS(=O)(=O)Nc2ccccc2)c1 | 1.07%
57 | CCNC(=O)C1CCCN(C(=O)Nc2cc(C#N)ccc2OCC)C1 (stereo not given) | -1.71%
58 | CCC(=O)NCc1cc(Br)c(OC)c(OC)c1 | -0.0582%
59 | Cc1cc(=O)n2ncnc2n1CC(O)c1cc(F)ccc1F (stereo not given) | 1.7%
60 | Cc1[nH]ccc1C(=O)Nc1cccc(CN2CCC(O)CC2)c1 | 0.149%
61 | COc1ccc(C2CCCN2S(=O)(=O)N(C)CC(C)C)cc1 (stereo not given) | -6.72%
62 | CN(C)C(=O)C1CCCN1CCCNC(=O)c1ccccc1F (stereo not given) | -20.2%
63 | CSCC(CCO)NC(=O)Nc1cccc(Br)c1 (stereo not given) | -7.69%
64 | CSCC(CCO)NC(=O)Nc1cc(Br)ccc1C (stereo not given) | -11.1%
65 | CC(C)CNC(=O)C1=NOC2(CCN(Cc3ccoc3)C2)C1 (stereo not given) | -3.42%
66 | CS(=O)(=O)NCc1cc(-c2cc(F)cc(F)c2)nc(N2CCOCC2)n1 | -9.24%

Row | Structure (SMILES) | cytotoxicity at 10 µM
67 | CCCc1ccc(CN2CCN(C(=O)N(C)C)[C@@H]3CS(=O)(=O)C[C@@H]32)o1 | 8.69%
68 | Cc1nn2cc(CNc3nccc(CCC(F)(F)F)n3)nc2s1 | -8.27%
69 | O=C(CCN1CCCO1)N1CCCC(CO)(CCCc2ccccc2)C1 (stereo not given) | 2.76%
70 | CCCc1ccc(CN2CCN(c3ncccn3)[C@@H]3CS(=O)(=O)C[C@@H]32)o1 | 1.66%
71 | CCCn1c(C)c(CC(=O)NCCNC(C)=O)c2c1CC(C)(C)CC2=O | 6.2%
72 | Cc1c[nH]c(C(=O)N2CCCC2c2ccc(C(=O)N3CCSCC3)s2)n1 (stereo not given) | 2.73%
73 | Cc1oc(-c2ccoc2)nc1CN1CCC[C@H]1CO | -16.5%
74 | CC(C)c1noc(CN(C)C(=O)C2COc3ccccc3C2)n1 (stereo not given) | 2.77%
75 | COc1cccc(-c2n[nH]c3c2CN(C(=O)c2ccncc2)CC3)c1 | -5.55%
76 | CCc1cnc(NCC(CC)N2CCOCC2)nc1 (stereo not given) | 12.8%
77 | COc1ccccc1S(=O)(=O)N1CCC2(CC1)OCCCC2O (stereo not given) | 0.0773%
78 | O=C(O)c1cc(-c2cn[nH]c2)cc(S(=O)(=O)N2CCSCC2)c1 | -8.26%
79 | COc1ccccc1CN(C)C(=O)c1cc(CN2CCC(O)CC2)on1 | -26.7%
80 | CN1CCCN(C[C@@H]2CN(C(=O)CCC3CCCC3)C[C@@H]2CO)CC1 | -20.6%
81 | CCN1CCn2nc(CCC(=O)N3CCCC3)cc2C1 | 0.685%
82 | Cn1cc(CN2CC[C@@H]3[C@@H](CCC(=O)N3CCc3c[nH]cn3)C2)cn1 | -9.73%
83 | CCc1nc(C)cn1C(=O)Nc1ccc(C)cc1 | -1.64%
84 | Cn1c(=O)c2cc(C(=O)NCc3ccncc3)ccc2n(C)c1=O | -11.1%
85 | CCCNC(=O)NC(=O)CNC(C)(C)c1ccc2c(c1)OCCO2 | -14.7%
86 | CC(C)n1cc(CN2CCCN(C(=O)CC3CCCO3)CC2)cn1 (stereo not given) | -12.4%
87 | CN(C)c1cc(C(=O)N2CCCC2)ccn1 | -4.1%
88 | CC(C(=O)N1CCCN(Cc2cscn2)CC1)N1CCOCC1 (stereo not given) | -11.4%

Row | Structure (SMILES) | cytotoxicity at 10 µM
89 | CCN(CC1COc2ccccc2O1)C(=O)CCn1cncn1 (stereo not given) | -9.21%
90 | Cc1nc(-c2ccsc2)ccc1C(=O)NC(C)CN1CCOCC1 (stereo not given) | -13.8%
91 | CN(Cc1ccncc1)C(=O)NCc1nnc2n1CCCCC2 | -26%
92 | Cc1cnn(CC2CN(Cc3nc(-c4cccnc4)no3)CCO2)c1 (stereo not given) | -20.5%
93 | CC(C)Oc1ccc(CNC(=O)CC(F)(F)F)cc1F | -1.08%
94 | CC(C)OCCCNC(=O)c1ccc(-c2ccco2)[nH]c1=O | -4.45%
95 | O=C(NCc1cccs1)c1nc2c(o1)CN(C(=O)c1cccnc1)C2 | -6.04%
96 | c1cc(CN2CCCC3(COCCN(Cc4c[nH]nn4)C3)C2)cs1 (stereo not given) | 8.59%
97 | CN(Cc1cncnc1)[C@H]1CN(CC2CC2)[C@@H]2CCCO[C@@H]21 | -9.87%
98 | Cn1cccc1C(=O)NCc1cn2c(n1)CN(CC1CCOCC1)CC2 | 8.33%
99 | c1ccc(OC[C@]23COC[C@H]2CN(C2CCOCC2)C3)nc1 | -2.6%
100 | CN(C)CCN1CCN(Cc2cccc(C#N)c2)Cc2cccnc21 | -1.57%
101 | Fc1cccc(-c2c[nH]c(C3CCCN3)n2)c1 (stereo not given) | -5.93%
102 | CC(=O)N1CCC2(CC1)C(=O)N(CC1CCN(C)CC1)c1ccccc12 | 1.73%
103 | CNC(=O)CN1CCc2c(CNc3nccs3)n[nH]c2C1 | 3.25%
104 | CN1CC(=O)N(c2cccc(F)c2)CC12CCN(CC1CCOCC1)C2 (stereo not given) | 0.887%
105 | O=C(NCc1cccs1)[C@H]1CC[C@@H]2[C@@H](CCN2C2CCC2)O1 | -6.34%
106 | Cn1ccnc1CN1CCC2(CC1)CN(c1ccccc1)C(=O)CO2 | -0.414%
107 | CC(C)NC(=O)[C@H]1C[C@@H]2[C@@H](C1)OCCN2Cc1cnn(C)c1 | 5.68%
108 | O=C(CC1CCC2(CC1)CCN(Cc1cccnc1)CC2)N1CC=CC1 | -2.13%
109 | CCN1CCC2(CC1)CC(NCc1cccc(C)n1)c1ccccc1O2 (stereo not given) | -1.46%
110 | CN(C)C(c1ccccn1)C1CCC(CNC(=O)CC2CCCC2)CC1 (stereo not given) | 9.43%
